Sampled rows, rich in hits. Any-hit rate of the full collection: about 2.4%.
Env fusion inh: HIV envelope-mediated fusion inhibition. AID 651610. 360,000 tested, 1.1% active. inhibition, % at 12.3 µM. HeLa-JRFL Env/CEM21 cell fusion, luciferase;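 active = mean replicate inhibition score of at least 50 and every replicate individually at or above 50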;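 also: 0% = plate neutral controls and 100% = maraviroc near 300 nM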
Rtt109 HAT inh: C. albicans Rtt109 histone acetyltransferase inhibition; Q5AAJ8; purified Rtt109/Vps75, ThioGlo CoA-SH fluorescence, 4 h; inhibition, % at 34.9 µM; 330,000 tested, 0.16% active; AID 540336;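 active = inhibition of at least 50% in every replicate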
Target sequence (Q5AAJ8 whole entry, looked up): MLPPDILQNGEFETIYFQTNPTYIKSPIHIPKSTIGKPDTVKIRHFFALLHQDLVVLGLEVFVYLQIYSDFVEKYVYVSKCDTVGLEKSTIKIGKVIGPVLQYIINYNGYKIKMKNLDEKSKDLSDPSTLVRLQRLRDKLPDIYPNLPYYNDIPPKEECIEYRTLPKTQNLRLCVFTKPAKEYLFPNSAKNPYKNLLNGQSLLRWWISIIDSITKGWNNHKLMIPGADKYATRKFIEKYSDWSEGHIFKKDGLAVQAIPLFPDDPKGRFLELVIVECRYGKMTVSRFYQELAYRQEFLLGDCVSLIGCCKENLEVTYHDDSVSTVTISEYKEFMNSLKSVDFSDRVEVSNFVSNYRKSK
miR-122 sensor: blocks miR-122 activity in Huh7 sensor cells; 340,000 tested, 0.3% active; activation (reporter increase), % at 12.5 µM; AID 602342; Huh7 miR-122 Renilla luciferase sensor, 48 h; neutral wells = 0, positive control = 100;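 active = mean replicate activation score at least 90 and every replicate individually at or above 90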;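 also: higher luciferase means less miR-122 activity so hits act as miR-122 inhibitors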
GSIS activator: primary screen for activators of insulin secretion dependent on glucose, INS-1E cells, GLuc reporter luminescence; INS-1E GLuc reporter insulin secretion, 2-3 h; 370,000 tested, 0.61% active; activation, % at 16.6 µM;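 active = lowest replicate activation of at least 40%, so every replicate reaches that level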;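 also: 0% = median of neutral control wells and 100% = median of IBMX positive control wells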
dFosB act: mouse delta FosB homodimer activation. AID 493131. 340,000 tested, 0.99% active. P13346. purified delta FosB, TAMRA-CDK5 oligo fluorescence polarization; percent of positive-control signal above neutral wells. activation, % at 25 µM;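 active = mean activation above about 17%, with every replicate also reaching it, limit read from the data, passing the limit was not always enough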
Cneo AK release: causes C. neoformans cell lysis; lysis activity, % at 15 µM; AID 651654; adenylate kinase release luminescence, 4 h; normalised: neutral wells 0, clomiphene wells 100; 360,000 tested, 0.2% active;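 active = mean lysis activity across replicates of at least 80%, whatever share of replicates individually reach that level; inactive = mean lysis activity below 80%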
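read-out = cell lysis signal | test system = log-phase Cryptococcus neoformans yeast cells | input = cells at 5 × 10^6 per mL | medium = fresh YPD growth medium | signal = luminescent adenylate kinase detection reagent | timing = 4 h at 37 °C static, read 1 h later | dosing = single dose | controls = Clomiphene as positive lysis control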
Starred values were filed as active, the others as inactive; . = no result shown; [ ] = remark or other dose.

SMILES | Env fusion inh | Rtt109 HAT inh | miR-122 sensor | GSIS activator | dFosB act | Cneo AK release
CN(c1ccccc1)S(=O)(=O)c1cccc(NC(=O)C2=NNC(=O)CC2)c1 | 64* | 4 | -4 | 2 | 8 | 0
CO[C@@H](CN(C)C(=O)c1ccc2c(c1)OCO2)[C@@H](C)CN([C@@H](C)CO)S(=O)(=O)c1ccc(C)cc1 | . | . | . | -2 | . | 2
O=C(C[C@H]1C[C@H]2c3cc(NC(=O)NC4CCCC4)ccc3O[C@H]2[C@@H](CO)O1)NC1CCCCC1 | 84*[16.7 µM] | . | 5[16.7 µM] | 6 | . | 3
N#CCC(=O)N/N=C/c1cn(Cc2ccccc2C#N)c2ccccc12 | -12 | 4 | -1 | . | -12 | 3
C[C@@H]1CN([C@H](C)CO)C(=O)c2cc(NS(=O)(=O)c3ccc(F)cc3)ccc2O[C@@H](C)CCCCO[C@H]1CN(C)Cc1ccc2c(c1)OCO2 | 5[16.7 µM] | . | -13[16.7 µM] | -23 | . | 12
NC(=O)c1ccc(N2CCN(c3ccc(O)cc3)CC2)c([N+](=O)[O-])c1 | 66* | 13 | . | 6 | -9 | .
C/C=C/c1ccc([C@H]2[C@@H](CO)N(C(=O)C3CC3)[C@H]2CN(C)S(C)(=O)=O)cc1 | . | . | . | -4 | . | .
NC(=O)CSc1nc2ccccc2c(=O)n1Cc1ccco1 | . | -2 | -11 | . | -9 | 0
O=C1CCCCCN1C(=O)c1ccccc1 | . | 2 | 5 | . | -2 | .
CC1(Cc2cccc(F)c2)C(=O)Nc2ccc(S(=O)(=O)NC3CCCCC3)cc21 (configuration not stated) | 58* | . | 56 | -17 | . | 1
CNC[C@@H]1OCCCC[C@H](C)Oc2ccc(NC(=O)Nc3ccccc3)cc2C(=O)N([C@H](C)CO)C[C@@H]1C | 15[16.7 µM] | . | -1[16.7 µM] | 28 | . | .
CC(C)C(=O)Nc1ccc(-c2ccc3nncn3n2)cc1 | -6 | -3 | -1 | 28 | -9 | .
O=C(Nc1ccc(F)cc1)C1CCCN(S(=O)(=O)c2ccc3[nH]c(=O)ccc3c2)C1 (configuration not stated) | 1 | -6 | 2 | -3 | 18* | 5
O=C(NOC(=O)c1cc(Br)ccc1Cl)c1cccs1 | -28 | 4 | -3 | . | -7 | -1
CN(C)CC#Cc1ccc([C@H]2[C@@H](CO)N3CCCCN(C(=O)C4CC4)C[C@H]23)cc1 | . | . | -23[16.7 µM] | . | . | -1
N#Cc1c(N)n(C2OC(CO)C(O)C2O)c2ncnc(N)c12 (configuration not stated) | 84* | 0 | . | . | -3 | .
N#Cc1ccc(CSc2nnc(COc3ccccc3)n2-c2ccccc2)cc1 | 75* | -2 | 1 | -21 | -22 | 0
Cc1ccc2c(c1)CCCN2C(=O)c1ccc2c(c1)OCO2 | . | 3 | . | 54* | 0 | .
COc1ccc(/C=C/c2nc(S(=O)(=O)c3ccccc3)c(NCCCN(C)C)o2)cc1OC | 74* | 0 | -4 | 59 | -7 | 0
Fc1ccc(-[n+]2nc(Nc3ccccc3)sc2-c2c3ccccc3cc3ccccc23)cc1 | 23 | -4 | . | -38 | 31* | 27
CO[C@@H]1CN(C)C(=O)c2ccc(NC(=O)CC(F)(F)F)cc2OC[C@H](C)N(CC2CC2)C[C@@H]1C | . | . | . | 8 | . | .
O=C(O)Cc1ccc(NS(=O)(=O)c2ccc3c(c2)OCCO3)cc1 | 10 | . | -5 | 130* | . | 9
CCSc1nnc(-c2cccnc2)n1-c1ccc(C)c(Cl)c1 | . | 2 | -40 | 64* | 1 | 0
Cn1cnc(S(=O)(=O)N2C[C@@H](O)COC[C@H]3O[C@@H](CC(=O)NC4CCCC4)CC[C@@H]32)c1 | . | . | 127*[16.7 µM] | 11 | . | 51
CC(C)Cc1nc(C(N)=O)c2[nH]c(=O)n(-c3ccc(F)cc3)c2n1 | -17 | -21 | -4 | . | -14 | 0
COc1ccccc1N1CCN(C(=O)CSc2nnc3n2C(C)(C)Cc2ccccc2-3)CC1 | 74* | 11 | -22 | -29 | -8 | -2
CCCNC(=O)N[C@@H]1CC[C@@H](CC(=O)NC2CCC2)O[C@@H]1CO | 3[16.7 µM] | . | -3[16.7 µM] | 8 | . | -2

Screens deposited in PubChem BioAssay by Broad Institute.
